In ChEMBL document CHEMBL1681779, “Design, synthesis and docking study of 5-amino substituted indeno[1,2-c]isoquinolines as novel topoisomerase I inhibitors” (Bioorg Med Chem, 2011):
Activity calls are given as the source filed them. No cut-off for these calls is given here.

Columns and labels:
[1] = target: T1, DNA topoisomerase 1 (Homo sapiens) (UniProt P11387); test: Inhibition of DNA topoisomerase 1 relative to 0.1 uM camptothecin
T1 sequence (whole entry): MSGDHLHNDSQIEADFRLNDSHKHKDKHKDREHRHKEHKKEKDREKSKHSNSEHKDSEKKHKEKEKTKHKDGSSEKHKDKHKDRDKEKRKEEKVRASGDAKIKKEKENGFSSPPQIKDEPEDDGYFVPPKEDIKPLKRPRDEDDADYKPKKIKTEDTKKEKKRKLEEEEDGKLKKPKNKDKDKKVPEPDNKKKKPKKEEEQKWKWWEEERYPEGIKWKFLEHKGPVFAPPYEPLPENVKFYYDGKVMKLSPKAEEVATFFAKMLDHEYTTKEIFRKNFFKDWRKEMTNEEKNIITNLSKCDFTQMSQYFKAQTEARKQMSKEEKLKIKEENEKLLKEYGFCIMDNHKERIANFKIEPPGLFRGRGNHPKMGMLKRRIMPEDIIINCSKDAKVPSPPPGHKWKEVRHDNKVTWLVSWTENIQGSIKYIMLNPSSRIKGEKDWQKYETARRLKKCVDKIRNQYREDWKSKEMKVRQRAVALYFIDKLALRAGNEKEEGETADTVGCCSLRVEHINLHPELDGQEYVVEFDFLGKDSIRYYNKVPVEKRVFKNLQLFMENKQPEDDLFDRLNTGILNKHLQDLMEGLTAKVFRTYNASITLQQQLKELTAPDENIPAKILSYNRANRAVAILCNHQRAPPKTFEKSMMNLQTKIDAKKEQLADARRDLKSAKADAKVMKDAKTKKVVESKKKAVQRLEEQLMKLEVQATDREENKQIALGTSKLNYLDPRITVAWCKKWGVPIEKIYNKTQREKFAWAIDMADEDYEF
Method in brief: (§1)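 Relaxation assay with 500 ng supercoiled pBR322 DNA as substrate and 1 unit topo I. Reactions were run with or without compound, with camptothecin as reference, for 30 min at 37 °C.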

A549 = test: Cytotoxicity against human A549 cells by sulforhodamine B assay
SNU-638 = test: Cytotoxicity against human SNU638 cells by sulforhodamine B assay
HL-60 = test: Cytotoxicity against human HL60 cells by MTT assay; assay type: functional, cell-based
HT-1080 = test: Cytotoxicity against human HT1080 cells by sulforhodamine B assay
[2] = target: T1, DNA topoisomerase 1 (Homo sapiens); test: Inhibition of DNA topoisomerase 1-mediated supercoiled DNA relaxation at 0.1 mg/mL by agarose gel electrophoresis; method in brief: as §1
Col2 = test: Cytotoxicity against human Col2 cells by sulforhodamine B assay
SK-MEL-2 = test: Cytotoxicity against human SK-MEL-2 cells at 0.001 mg/ml; assay type: functional, cell-based

Structure (SMILES)	inhibition [1]	IC50 (A549) [µM]	IC50 (SNU-638) [µM]	IC50 (HL-60) [µM]	IC50 (HT-1080) [µM]	inhibition [2]	IC50 (Col2) [µM]	Activity (SK-MEL-2)
CCN1CCN(c2nc3c(c4ccccc24)C(=O)c2ccccc2-3)CC1	Active	7.1	5.85	4.21	1.23	Active	6.45	–
CN1CCCN(c2nc3c(c4ccccc24)Cc2ccccc2-3)CC1	–	5.46	8.24	3.33	0.25	Active	2.13	–
NCCNc1nc2c(c3ccccc13)C(=O)c1ccccc1-2	Active	0.85	1.68	10.4	9.6	–	1.43	–
CN1CCN(c2nc3c(c4ccccc24)C(O)c2ccccc2-3)CC1 (stereo unspecified)	–	18.1	9.01	13.4	4.87	–	28.3	–
CCCCCCC1(O)c2ccccc2-c2nc(N3CCN(C)CC3)c3ccccc3c21 (stereo unspecified)	Active	7.21	12.4	8.55	2.57	–	6.24	–
OC1c2ccccc2-c2nc(N3CCOCC3)c3ccccc3c21 (stereo unspecified)	–	93.3	> 100	99.2	> 100	–	> 100	–
CN1CCN(c2nc3c(c4ccccc24)C(C)(O)c2ccccc2-3)CC1 (stereo unspecified)	–	92.5	58.2	79.9	22.2	–	58	–
CCCCNc1nc2c(c3ccccc13)C(=O)c1ccccc1-2	–	> 100	> 100	> 100	48.2	–	> 100	–
CCN1CCN(c2nc3c(c4ccccc24)Cc2ccccc2-3)CC1	–	8.19	3.25	9.98	19	Active	7.74	–
CC1c2ccccc2-c2c1c1ccccc1c(=O)n2C (stereo unspecified)	–	–	–	–	–	–	–	Active
CN1CCN(c2nc3c(c4ccccc24)Cc2ccccc2-3)CC1	–	11.4	19.8	5.87	3.85	Active	10.1	–
CN1CCCN(c2nc3c(c4ccccc24)C(=O)c2ccccc2-3)CC1	Active	1.05	1.36	1.28	0.54	Active	0.27	–
CCN1CCN(c2nc3c(c4ccccc24)C(O)c2ccccc2-3)CC1 (stereo unspecified)	–	20.9	18.9	29.4	8.66	–	19.2	–
O=C1c2ccccc2-c2nc(N3CCOCC3)c3ccccc3c21	–	> 100	> 100	> 100	69.2	–	96.9	–
c1ccc2c(c1)Cc1c-2nc(N2CCOCC2)c2ccccc12	–	5.69	2.58	8.65	1.24	Active	4.42	–
CC(=O)OC1c2ccccc2-c2nc(N3CCOCC3)c3ccccc3c21 (stereo unspecified)	–	8.3	6.99	15.9	58.3	–	7.87	–
CCCCNc1nc2c(c3ccccc13)Cc1ccccc1-2	–	27.7	22.2	19.6	4.39	Active	75.2	–
O=C1c2ccccc2-c2nc(N3CCNCC3)c3ccccc3c21	Active	8.52	8.25	4.68	2.01	Active	7.99	–
CN1CCN(c2nc3c(c4ccccc24)C(=O)c2ccccc2-3)CC1	Active	8.19	7.98	6.35	5.36	Active	7.77	–
